Measured values from ChEMBL document CHEMBL1806389, “Synthesis, in vitro and in vivo evaluation of fluorine-18 labelled FE-GW405833 as a PET tracer for type 2 cannabinoid receptor imaging” (Bioorg Med Chem, 2011).
“And” between values parts separate entries of the source, which are not always exact repeats. Identical values can stand only once. The source made the active and inactive calls. No cut-off for these calls is given here.

Columns and labels:
Spleen [1] = test: Biodistribution in NMRI mouse spleen at 6 MBq/ml, iv after 60 mins by gamma counting; assay type: ADME, organism-based; details: in vivo, 1 h
Procedure, shortened: (§1)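 Tracer formulated in saline at about 6 MBq/ml (diluted HPLC-purified product); 100 µl given into a tail vein. Mice killed by decapitation at 2 or 60 min p.i.; organs, body parts and blood dissected, weighed and gamma-counted. Values as %ID (cpm in organ/total cpm recovered), %ID/g, or SUV. Total blood mass taken as 7% of body mass. Mean SD, n = 4 per time point.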

Kidney [2] = test: Biodistribution in NMRI mouse kidney at 6 MBq/ml, iv after 2 mins by gamma counting; assay type: ADME, organism-based; details: in vivo; procedure, shortened: as §1
Brain [3] = test: Biodistribution in NMRI mouse brain at 6 MBq/ml, iv after 2 mins by gamma counting; assay type: ADME, organism-based; details: in vivo; procedure, shortened: as §1
Lung [4] = test: Biodistribution in NMRI mouse lungs at 6 MBq/ml, iv after 60 mins by gamma counting; assay type: ADME, organism-based; details: in vivo, 1 h; procedure, shortened: as §1
Intestine [5] = test: Biodistribution in NMRI mouse intestine at 6 MBq/ml, iv after 60 mins by gamma counting; assay type: ADME, organism-based; details: in vivo, 1 h; procedure, shortened: as §1
Pancreas [6] = test: Biodistribution in NMRI mouse pancreas at 6 MBq/ml, iv after 2 mins by gamma counting; assay type: ADME, organism-based; details: in vivo; procedure, shortened: as §1
[7] = Octanol-phosphate buffer partition coefficient, log D of the compound at pH 7.4; assay type: physicochemical
Procedure, shortened: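 Radiolabelled tracer partitioned between 1-octanol and 0.025 M phosphate buffer pH 7.4; log D from distribution of radioactivity.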

Cannabinoid receptor 2 [8] = molecular target: T1, Cannabinoid receptor 2 (Homo sapiens, UniProt P34972); test: Inverse agonist activity at human CB2 receptor expressed in CHO cells assessed as effect on [35S]-GTPgammaS binding after 1 hrs by beta counting; assay type: functional, cell-based
T1 sequence (P34972 whole entry): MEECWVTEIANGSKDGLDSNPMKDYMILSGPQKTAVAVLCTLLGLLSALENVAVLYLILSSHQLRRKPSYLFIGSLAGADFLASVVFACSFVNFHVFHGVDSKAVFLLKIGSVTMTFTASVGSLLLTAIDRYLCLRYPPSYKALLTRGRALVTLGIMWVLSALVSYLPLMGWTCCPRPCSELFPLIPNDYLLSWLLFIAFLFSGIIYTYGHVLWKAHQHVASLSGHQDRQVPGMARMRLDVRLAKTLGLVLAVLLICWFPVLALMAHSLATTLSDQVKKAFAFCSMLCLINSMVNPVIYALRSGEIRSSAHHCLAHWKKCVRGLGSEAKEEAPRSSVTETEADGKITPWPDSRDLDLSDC

[9] = Metabolic stability in NMRI mouse brain at 6 MBq/ml, iv after 10 mins by HPLC analysis; assay type: ADME, organism-based; details: read-out: Stability
Procedure, shortened: (§2)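 Normal NMRI mice were given the tracer IV, and plasma and brain were sampled at 2, 10 or 30 min. The percentage of intact tracer was measured by reversed-phase HPLC with 0.05 M ammonium acetate pH 6.9/acetonitrile eluent, 30/70 for plasma and 40/60 for brain, at 1 ml/min.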

Pancreas [10] = test: Biodistribution in NMRI mouse pancreas at 6 MBq/ml, iv after 60 mins by gamma counting; assay type: ADME, organism-based; details: in vivo, 1 h; procedure, shortened: as §1
Stomach [11] = test: Biodistribution in NMRI mouse stomach at 6 MBq/ml, iv after 60 mins by gamma counting; assay type: ADME, organism-based; details: in vivo, 1 h; procedure, shortened: as §1
Heart [12] = test: Biodistribution in NMRI mouse heart at 6 MBq/ml, iv after 60 mins by gamma counting; assay type: ADME, organism-based; details: in vivo, 1 h; procedure, shortened: as §1
Kidney [13] = test: Biodistribution in NMRI mouse kidney at 6 MBq/ml, iv after 60 mins by gamma counting; assay type: ADME, organism-based; details: in vivo, 1 h; procedure, shortened: as §1
[14] = Biodistribution in NMRI mouse urine at 6 MBq/ml, iv after 60 mins by gamma counting; assay type: ADME, organism-based; details: in vivo, 1 h; procedure, shortened: as §1
[15] = Metabolic stability in NMRI mouse brain at 6 MBq/ml, iv after 30 mins by HPLC analysis; assay type: ADME, organism-based; details: read-out: Stability; procedure, shortened: as §2
Intestine [16] = test: Biodistribution in NMRI mouse intestine at 6 MBq/ml, iv after 2 mins by gamma counting; assay type: ADME, organism-based; details: in vivo; procedure, shortened: as §1
Liver [17] = test: Biodistribution in NMRI mouse liver at 6 MBq/ml, iv after 60 mins by gamma counting; assay type: ADME, organism-based; details: in vivo, 1 h; procedure, shortened: as §1
Blood [18] = test: Biodistribution in NMRI mouse blood at 6 MBq/ml, iv after 60 mins by gamma counting; assay type: ADME, organism-based; details: in vivo, 1 h; procedure, shortened: as §1
Liver [19] = test: Biodistribution in NMRI mouse liver at 6 MBq/ml, iv after 2 mins by gamma counting; assay type: ADME, organism-based; details: in vivo; procedure, shortened: as §1
[20] = Metabolic stability in NMRI mouse plasma at 6 MBq/ml, iv after 10 mins by HPLC analysis; assay type: ADME, organism-based; details: read-out: Stability; procedure, shortened: as §2
Cannabinoid receptor 1 = Cannabinoid receptor 1 (Homo sapiens, UniProt P21554); test: Displacement of [3H]-SR141716A from human CB1 receptor expressed in CHO cells after 1 hrs by beta counting; assay type: cell-based
Cannabinoid receptor 1, sequence (P21554 whole entry): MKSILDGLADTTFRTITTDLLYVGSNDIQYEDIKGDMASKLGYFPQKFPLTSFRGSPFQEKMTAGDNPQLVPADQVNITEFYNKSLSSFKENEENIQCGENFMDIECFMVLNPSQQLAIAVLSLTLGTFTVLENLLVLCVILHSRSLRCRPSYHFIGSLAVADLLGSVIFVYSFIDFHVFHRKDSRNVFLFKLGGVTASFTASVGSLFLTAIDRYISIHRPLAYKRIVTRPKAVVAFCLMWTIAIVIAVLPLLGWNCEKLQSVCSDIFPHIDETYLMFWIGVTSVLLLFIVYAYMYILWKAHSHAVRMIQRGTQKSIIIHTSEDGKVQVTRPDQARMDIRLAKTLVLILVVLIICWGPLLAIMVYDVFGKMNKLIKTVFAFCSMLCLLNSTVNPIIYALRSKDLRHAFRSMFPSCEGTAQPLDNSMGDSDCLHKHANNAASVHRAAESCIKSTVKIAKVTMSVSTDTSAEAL

[21] = Biodistribution in NMRI mouse urine at 6 MBq/ml, iv after 2 mins by gamma counting; assay type: ADME, organism-based; details: in vivo; procedure, shortened: as §1
Heart [22] = test: Biodistribution in NMRI mouse heart at 6 MBq/ml, iv after 2 mins by gamma counting; assay type: ADME, organism-based; details: in vivo; procedure, shortened: as §1
[23] = Metabolic stability in NMRI mouse plasma at 6 MBq/ml, iv after 2 mins by HPLC analysis; assay type: ADME, organism-based; details: read-out: Stability; procedure, shortened: as §2
[24] = Metabolic stability in NMRI mouse plasma at 6 MBq/ml, iv after 30 mins by HPLC analysis; assay type: ADME, organism-based; details: read-out: Stability; procedure, shortened: as §2
Lung [25] = test: Biodistribution in NMRI mouse lungs at 6 MBq/ml, iv after 2 mins by gamma counting; assay type: ADME, organism-based; details: in vivo; procedure, shortened: as §1
Brain [26] = test: Biodistribution in NMRI mouse brain at 6 MBq/ml, iv after 60 mins by gamma counting; assay type: ADME, organism-based; details: in vivo, 1 h; procedure, shortened: as §1
Spleen [27] = test: Biodistribution in NMRI mouse spleen at 6 MBq/ml, iv after 2 mins by gamma counting; assay type: ADME, organism-based; details: in vivo; procedure, shortened: as §1
[28] = Metabolic stability in NMRI mouse brain at 6 MBq/ml, iv after 2 mins by HPLC analysis; assay type: ADME, organism-based; details: read-out: Stability; procedure, shortened: as §2
Stomach [29] = test: Biodistribution in NMRI mouse stomach at 6 MBq/ml, iv after 2 mins by gamma counting; assay type: ADME, organism-based; details: in vivo; procedure, shortened: as §1
Cannabinoid receptor 2 [30] = molecular target: T1, Cannabinoid receptor 2; test: Displacement of [3H]-CP55940 from human CB2 receptor expressed in CHO cells after 1 hrs by beta counting; assay type: cell-based
Blood [31] = test: Biodistribution in NMRI mouse blood at 6 MBq/ml, iv after 2 mins by gamma counting; assay type: ADME, organism-based; details: in vivo; procedure, shortened: as §1
Striatum [32] = test: In vivo binding affinity to human CB2 receptor D80N mutant expressed in Fisher rat […] at 37 MBq, iv after up to 60 mins by microPET study; assay type: functional, organism-based; details: 37 M, tested as the 18F-labelled form
Cannabinoid receptor 2 [33] = molecular target: T1, Cannabinoid receptor 2; test: Inverse agonist activity at human CB2 receptor expressed in CHO cells assessed as effect on [35S]-GTPgammaS binding after 1 hrs by beta counting relative to control; assay type: functional, cell-based; details: tested as the 18F-labelled form
Striatum [34] = test: In vivo binding affinity to human CB2 receptor D80N mutant expressed in Fisher rat right striatum at 37 MBq, iv after 60 mins by microPET study relative to left striatum; assay type: functional
Procedure, shortened: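 Normal 8-week-old Fisher rat received stereotactic AAV2/7-eGFP-T2A-hCB2R(D80N) vector in the right striatum and a control eGFP vector in the left striatum. Scanned 34 days later under 3% isoflurane in 2.0 L/min oxygen. Dynamic microPET started immediately after IV injection of about 37 MBq tracer. Images spatially normalized to stereotactic space; striatal time-activity curves from predefined volumes of interest.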

Brain [35] = test: Biodistribution in Wistar rat brain after 60 mins; assay type: ADME, organism-based; details: in vivo, 1 h

Q: Which results are given for `Cc1c(CCN2CCOCC2)c2cc(OCC[18F])ccc2n1C(=O)c1cccc(Cl)c1Cl`?
A: SUV (Spleen [1]): 1.1; Drug uptake (Kidney [2]): 9.8 %ID and 15.8 % ID/g; SUV (Kidney [2]): 5.5; Drug uptake (Brain [3]): 1.3 %ID and 2.9 % ID/g; SUV (Brain [3]): 1; SUV (Lung [4]): 0.8; Drug uptake (Intestine [5]): 35.7 %ID; SUV (Pancreas [6]): 1.2; logD [7]: 2.8; EC50 (Cannabinoid receptor 2 [8]): 17.9 nM; remaining at 10 min [9]: 79%; SUV (Pancreas [10]): 0.8; Drug uptake (Stomach [11]): 1.8 %ID; SUV (Heart [12]): 0.7; Drug uptake (Kidney [13]): 2.2 %ID and 3.4 % ID/g; SUV (Kidney [13]): 1.2; Drug uptake [14]: 1.4 %ID; remaining at 0.5 h [15]: 48%; Drug uptake (Intestine [16]): 8.9 %ID; Drug uptake (Liver [17]): 23.7 %ID and 11.4 % ID/g; SUV (Liver [17]): 4; Drug uptake (Blood [18]): 5 %ID and 2.1 % ID/g; SUV (Blood [18]): 0.7; Drug uptake (Liver [19]): 47.4 %ID and 26.3 % ID/g; SUV (Liver [19]): 9.1; remaining at 10 min [20]: 52%; Ki (Cannabinoid receptor 1): 10000 nM; Drug uptake [21]: 0.1 %ID; SUV (Heart [22]): 2.7; remaining at 2 min [23]: 84%; remaining at 0.5 h [24]: 12%; SUV (Lung [25]): 4.5; Drug uptake (Brain [26]): 0.7 %ID and 1.6 % ID/g; SUV (Brain [26]): 0.6; SUV (Spleen [27]): 3.3; remaining at 2 min [28]: 95%; Drug uptake (Stomach [29]): 1.3 %ID; Ki (Cannabinoid receptor 2 [30]): 27 nM; Drug uptake (Blood [31]): 4.5 %ID and 1.9 % ID/g; SUV (Blood [31]): 0.6

Q: What does the source list for `Cc1c(CCN2CCOCC2)c2cc(OCCF)ccc2n1C(=O)c1cccc(Cl)c1Cl`?
A: Activity (Striatum [32]): Active; Emax (Cannabinoid receptor 2 [33]): -82%

Q: For `Cc1c(CCN2CCOCC2)c2cc(O[11CH3])ccc2n1C(=O)c1cccc(Cl)c1Cl`, which Ratio (Striatum [34]) is on record?
A: 1.6

Q: What about the Drug uptake (Brain [35]) of the same molecule?
A: 0.1 %ID
